Experimental data reported in ChEMBL document CHEMBL1122812, “Novel amino-substituted 3-quinolinecarboxylic acid antibacterial agents: synthesis and structure-activity relationships” (1984).
In brackets after ≈: the same amount, converted by molar mass.

Legend:
Type in all cases: functional
Escherichia coli = experiment: In vitro minimum inhibitory concentration against growth of Escherichia coli Vogel
Summary of the method: (§1)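 Tube serial dilution. Cultures grown overnight at 37 °C in tryptose phosphate broth or brain heart infusion broth. Compound stock of 1000 μg/mL (as free acid) made in minimal 0.5 N NaOH, then diluted in distilled water. Dilutions were mixed 1:1 with culture to a final 1×10^5 cells/mL and incubated 18–20 h at 37 °C. MIC = lowest concentration with no visible growth.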

Pseudomonas aeruginosa = experiment: In vitro minimum inhibitory concentration against growth of Pseudomonas aeruginosa MGH-2; summary of the method: as §1
[1] = Antibacterial activity in mice after intraperitoneal administration with 0.5 mL of Escherichia coli Vogel inoculum; details: sc
Summary of the method: (§2)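 Female ICR mice (18-20 g) infected intraperitoneally with 0.5 mL of E. coli Vogel (grown in brain heart infusion broth, suspended in saline) at 1.9×10^7 cells/mL. Compound as free acid dissolved in dilute NaOH and diluted with water, given once (0.5 mL) sc or po at 0.5 h postinfection. Groups of 10 mice at four or five dose levels, with nonmedicated controls. Deaths recorded daily for 7 days; PD50 by probit analysis.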

Mus musculus = experiment: Compound was evaluated for antibacterial activity in mice after peroral administration with 0.5 mL of Escherichia coli Vogel inoculum; details: po, read-out: PD50; summary of the method: as §2
Staphylococcus aureus = experiment: In vitro minimum inhibitory concentration against growth of Staphylococcus aureus Smith
Summary of the method: (§3)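 Tube serial dilution. Stocks at 1000 μg/mL (free acid) were made in minimal 0.5 N NaOH and diluted in distilled water. Cultures were grown overnight at 37 °C in tryptose phosphate or brain heart infusion broth. Final inoculum was 1×10^5 cells/mL, incubated 18–20 h at 37 °C. MIC was the lowest concentration preventing visible growth.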

Klebsiella pneumoniae = experiment: In vitro minimum inhibitory concentration against growth of Klebsiella pneumoniae strain 39645; summary of the method: as §3

Question: Which MIC (Escherichia coli) does the source give for `CNn1cc(C(=O)O)c(=O)c2cc(F)c(N3CCSCC3)cc21` here?
Answer: Its MIC is 0.5 µg/mL (≈ 1.48 µM).

Question: Which MIC (Pseudomonas aeruginosa) does the source give for `CCn1cc(C(=O)O)c(=O)c2cc(F)c(N3CCNCC3)cc21` [NORFLOXACIN] here?
Answer: The MIC was 1 µg/mL (≈ 3.13 µM).

Question: What about the PD50 [1] of the same molecule?
Answer: Its PD50 is 0.3 mg/kg.

Question: And the ED50 (Mus musculus)?
Answer: The ED50 was 5.9 mg/kg.

Question: And the MIC (Escherichia coli)?
Answer: The MIC was 0.5 µg/mL (≈ 1.57 µM).

Question: What about the MIC (Staphylococcus aureus) of the same molecule?
Answer: The MIC was 1.95 µg/mL (≈ 6.11 µM).

Question: What about the MIC (Klebsiella pneumoniae) of the same molecule?
Answer: Its MIC is 0.5 µg/mL (≈ 1.57 µM).

Question: Which PD50 [1] does the source give for `CCCN1CCN(c2cc3c(cc2F)c(=O)c(C(=O)O)cn3NC)CC1` here?
Answer: Its PD50 is 14.2 mg/kg.

Question: What about the MIC (Escherichia coli) of the same molecule?
Answer: The MIC was 0.25 µg/mL (≈ 0.69 µM).

Question: For `CCOC(=O)c1cn(NC)c2cc(N3CCN(C)CC3)c(F)cc2c1=O.CS(=O)(=O)O`, which MIC (Escherichia coli) is on record?
Answer: The MIC was 62.5 µg/mL.

Question: With `CNn1cc(C(=O)O)c(=O)c2cc(F)c(N3CCC(O)CC3)cc21` as the molecule, how does the MIC (Escherichia coli) read?
Answer: Its MIC is 1.95 µg/mL (≈ 5.82 µM).

Question: Which MIC (Escherichia coli) does the source give for `CCNn1cc(C(=O)O)c(=O)c2cc(F)c(N3CCN(C)CC3)cc21` here?
Answer: Its MIC is 0.5 µg/mL (≈ 1.44 µM).

Question: For `CNn1cc(C(=O)O)c(=O)c2cc(F)c(N3CCCC(O)C3)cc21` (configuration not stated), which PD50 [1] is on record?
Answer: Its PD50 is 41 mg/kg.

Question: Which PD50 [1] does the source give for `CNn1cc(C(=O)O)c(=O)c2cc(F)c(N3CCCNCC3)cc21.Cl` here?
Answer: Its PD50 is 2.8 mg/kg.

Question: Which PD50 [1] does the source give for `CN1CCN(c2cc3c(cc2F)c(=O)c(C(=O)O)cn3N)CC1` here?
Answer: Its PD50 is 2.9 mg/kg.

Question: What about the MIC (Escherichia coli) of the same molecule?
Answer: Its MIC is 1.95 µg/mL (≈ 6.09 µM).

Question: With `CCN1CCN(c2cc3c(cc2F)c(=O)c(C(=O)O)cn3NC)CC1` as the molecule, how does the MIC (Escherichia coli) read?
Answer: Its MIC is 0.5 µg/mL (≈ 1.44 µM).

Question: With `CNn1cc(C(=O)O)c(=O)c2cc(F)c(N3CC[N+](C)([O-])CC3)cc21` as the molecule, how does the PD50 [1] read?
Answer: The PD50 was 9.4 mg/kg.

Question: And the MIC (Escherichia coli)?
Answer: Its MIC is 15.6 µg/mL (≈ 44.5 µM).

Question: What does the source list for `CN1CCN(c2cc3c(cc2F)c(=O)c(C(=O)O)cn3N(C)C)CC1`?
Answer: PD50 [1]: 1.6 mg/kg; MIC (Escherichia coli): 0.5 µg/mL (≈ 1.44 µM)

Question: Which results are given for `CNn1cc(C(=O)O)c(=O)c2cc(F)c(N3CCN(C(C)C)CC3)cc21`?
Answer: PD50 [1]: 1.5 mg/kg; MIC (Escherichia coli): 0.5 µg/mL (≈ 1.38 µM)

Question: Which results are given for `CCCNn1cc(C(=O)O)c(=O)c2cc(F)c(N3CCN(C)CC3)cc21`?
Answer: PD50 [1]: 33 mg/kg; MIC (Escherichia coli): 1.95 µg/mL (≈ 5.38 µM)

Question: With `CNn1cc(C(=O)O)c(=O)c2cc(F)c(N3CCN(C)CC3)cc21` [AMIFLOXACIN] as the molecule, how does the MIC (Pseudomonas aeruginosa) read?
Answer: The MIC was 1 µg/mL (≈ 2.99 µM).

Question: What about the ED50 (Mus musculus) of the same molecule?
Answer: The ED50 was 1 mg/kg.

Question: And the MIC (Escherichia coli)?
Answer: Its MIC is 0.25 µg/mL (≈ 0.748 µM).

Question: What about the MIC (Staphylococcus aureus) of the same molecule?
Answer: The MIC was 1 µg/mL (≈ 2.99 µM).

Question: And the MIC (Klebsiella pneumoniae)?
Answer: The MIC was 0.25 µg/mL (≈ 0.748 µM).

Question: For `CNn1cc(C(=O)O)c(=O)c2cc(F)c(N3CCC(O)C3)cc21` (configuration not stated), which MIC (Escherichia coli) is on record?
Answer: The MIC was 1 µg/mL (≈ 3.11 µM).

Question: With `C=CCNn1cc(C(=O)O)c(=O)c2cc(F)c(N3CCN(C)CC3)cc21` as the molecule, how does the PD50 [1] read?
Answer: The PD50 was 19 mg/kg.

Question: And the MIC (Escherichia coli)?
Answer: The MIC was 1 µg/mL (≈ 2.77 µM).

Question: Which results are given for `CNn1cc(C(=O)O)c(=O)c2cc(F)c(N3CCNCC3)cc21`?
Answer: MIC (Pseudomonas aeruginosa): 1 µg/mL (≈ 3.12 µM); PD50 [1]: 0.3 mg/kg; ED50 (Mus musculus): 6.4 mg/kg; MIC (Escherichia coli): 1 µg/mL (≈ 3.12 µM); MIC (Staphylococcus aureus): 1.95 µg/mL (≈ 6.09 µM); MIC (Klebsiella pneumoniae): 1 µg/mL (≈ 3.12 µM)

Question: Which results are given for `CNn1cc(C(=O)O)c(=O)c2cc(F)c(N3CCN(C(C)=O)CC3)cc21`?
Answer: PD50 [1]: 109 mg/kg; MIC (Escherichia coli): 15.6 µg/mL (≈ 43.1 µM)

Question: For `CNn1cc(C(=O)O)c(=O)c2cc(F)c(N3CCOCC3)cc21`, which PD50 [1] is on record?
Answer: The PD50 was 16.6 mg/kg.

Question: And the MIC (Escherichia coli)?
Answer: Its MIC is 0.5 µg/mL (≈ 1.56 µM).

Question: Which MIC (Pseudomonas aeruginosa) does the source give for `CCn1cc(C(=O)O)c(=O)c2cc(F)c(N3CCN(C)CC3)cc21` [PEFLOXACIN] here?
Answer: Its MIC is 1 µg/mL (≈ 3 µM).

Question: And the PD50 [1]?
Answer: The PD50 was 0.5 mg/kg.

Question: What about the ED50 (Mus musculus) of the same molecule?
Answer: Its ED50 is 1.1 mg/kg.

Question: What about the MIC (Escherichia coli) of the same molecule?
Answer: Its MIC is 0.25 µg/mL (≈ 0.75 µM).

Question: What about the MIC (Staphylococcus aureus) of the same molecule?
Answer: Its MIC is 1 µg/mL (≈ 3 µM).

Question: What about the MIC (Klebsiella pneumoniae) of the same molecule?
Answer: Its MIC is 0.5 µg/mL (≈ 1.5 µM).

Question: What does the source list for `CNn1cc(C(=O)O)c(=O)c2cc(F)c(N3CCCN(C)CC3)cc21.Cl`?
Answer: PD50 [1]: 5.5 mg/kg; MIC (Escherichia coli): 1.95 µg/mL

Question: Which MIC (Escherichia coli) does the source give for `CNn1cc(C(=O)O)c(=O)c2cc(F)c(N3CCCC3)cc21` here?
Answer: The MIC was 1 µg/mL (≈ 3.28 µM).
